Measurements reported in ChEMBL document CHEMBL1124475, “The thieno[3,2-c]pyridine and furo[3,2-c]pyridine rings: new pharmacophores with potential antipsychotic activity” (J Med Chem, 1989).
The source made the active and inactive calls. The calls are words filed in the database; no cut-off is given here.

What was measured:
Rattus norvegicus [1] = organism: Rattus norvegicus; assay: animal or person; settings: po
Rattus norvegicus [2] = assay: Blockade of apomorphine-induced stereotypy in rats when administered perorally; format: functional; settings: po
[3] = molecular target: Serotonin 1 (5-HT1) receptor (Rattus norvegicus, UniProt P28564+P30940+P19327+P28565); assay: Ability to bind at 5-hydroxytryptamine 1 receptor of rat hippocampus by displacing [3H]5-HT; format: tissue-based
Method in brief: (§1)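 Rat receptor radioligand displacement, five test-ligand concentrations used to calculate IC50, each assay in duplicate. Some compounds determined four times (in duplicate), with mean IC50 reported.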

Mus musculus [4] = assay: Blockade of apomorphine-induced climbing in mice when administered perorally
Rattus norvegicus [5] = assay: Reversal of trifluoperazine-induced catalepsy in rats when administered perorally; Inactive; format: functional, organism-based
[6] = molecular target: T1, 5-hydroxytryptamine receptor 1A (Rattus norvegicus, UniProt P19327); assay: Ability to bind at 5-hydroxytryptamine 1A receptor of rat hippocampus by displacing [3H]8-OH-DPAT; format: tissue-based
T1 sequence (P19327 whole entry): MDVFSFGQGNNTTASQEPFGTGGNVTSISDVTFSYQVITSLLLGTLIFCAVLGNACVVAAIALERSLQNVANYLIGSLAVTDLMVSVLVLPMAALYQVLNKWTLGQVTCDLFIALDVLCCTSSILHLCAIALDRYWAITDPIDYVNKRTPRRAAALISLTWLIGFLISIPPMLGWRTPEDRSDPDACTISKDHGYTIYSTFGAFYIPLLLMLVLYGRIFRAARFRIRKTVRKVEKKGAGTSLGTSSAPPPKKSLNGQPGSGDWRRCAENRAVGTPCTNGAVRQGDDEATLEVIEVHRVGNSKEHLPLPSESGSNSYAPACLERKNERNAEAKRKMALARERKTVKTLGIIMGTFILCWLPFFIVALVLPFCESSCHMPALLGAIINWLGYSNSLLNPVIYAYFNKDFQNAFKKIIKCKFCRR
Method in brief: as §1

Rattus norvegicus [7] = assay: Blockade of Sidman-avoidance activity in rats when administered perorally; format: functional
Method in brief: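 Rats trained in once-daily Sidman sessions until stable; non-learners after 3 days replaced. Twelve rats dosed 30 min before session. Each rat compared with mean of its previous three drug-free days by paired t test. Testing continued to minimally effective dose; maximum usually 100 mg/kg. MED is mean over 12 animals.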

[8] = molecular target: Serotonin 2 (5-HT2) receptor (Rattus norvegicus, UniProt P30994+P08909+P14842); assay: Ability to bind at serotonin 5-hydroxytryptamine 2 receptors of rat cortex by displacing [3H]spiperone
D(2) dopamine receptor = D(2) dopamine receptor (Rattus norvegicus, UniProt P61169); assay: Ability to bind at Dopamine receptor D2 of rat corpus striatum by displacing [3H]spiperone
Method in brief: as §1

[9] = molecular target: T2, Adrenergic receptor alpha-1 (Rattus norvegicus, UniProt P15823+P23944+P43140); assay: Ability to bind at alpha-1 adrenergic receptor by displacing [3H]WB-4101; format: protein assay
T2 sequence (P15823 whole entry): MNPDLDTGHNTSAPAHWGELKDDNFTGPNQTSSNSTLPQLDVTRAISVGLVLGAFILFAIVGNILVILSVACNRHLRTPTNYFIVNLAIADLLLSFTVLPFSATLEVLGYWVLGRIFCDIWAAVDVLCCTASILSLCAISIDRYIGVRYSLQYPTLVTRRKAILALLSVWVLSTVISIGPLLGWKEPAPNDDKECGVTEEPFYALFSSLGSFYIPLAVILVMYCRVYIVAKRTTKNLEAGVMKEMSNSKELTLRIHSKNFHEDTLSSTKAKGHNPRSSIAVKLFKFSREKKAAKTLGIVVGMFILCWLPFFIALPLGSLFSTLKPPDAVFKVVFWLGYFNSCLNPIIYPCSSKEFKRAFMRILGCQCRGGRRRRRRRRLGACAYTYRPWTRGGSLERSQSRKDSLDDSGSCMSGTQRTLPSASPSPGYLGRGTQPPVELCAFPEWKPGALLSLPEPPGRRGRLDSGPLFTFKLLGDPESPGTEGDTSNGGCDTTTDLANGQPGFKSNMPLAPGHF
T2 sequence (P23944 whole entry): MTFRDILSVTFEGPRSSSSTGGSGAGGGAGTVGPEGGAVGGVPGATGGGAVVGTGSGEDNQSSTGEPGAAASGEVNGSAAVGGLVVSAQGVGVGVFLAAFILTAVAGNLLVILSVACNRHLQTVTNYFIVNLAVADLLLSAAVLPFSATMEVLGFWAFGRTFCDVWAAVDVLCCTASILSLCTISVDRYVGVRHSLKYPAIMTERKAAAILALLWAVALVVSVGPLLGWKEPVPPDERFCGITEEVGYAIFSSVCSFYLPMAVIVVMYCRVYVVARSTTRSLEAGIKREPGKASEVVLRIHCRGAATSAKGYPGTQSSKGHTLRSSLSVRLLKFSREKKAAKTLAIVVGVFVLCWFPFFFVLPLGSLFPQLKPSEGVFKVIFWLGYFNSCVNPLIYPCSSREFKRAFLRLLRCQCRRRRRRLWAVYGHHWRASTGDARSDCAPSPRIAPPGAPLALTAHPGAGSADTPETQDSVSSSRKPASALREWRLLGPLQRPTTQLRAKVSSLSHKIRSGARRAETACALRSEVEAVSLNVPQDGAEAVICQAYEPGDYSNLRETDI
T2 sequence (P43140 whole entry): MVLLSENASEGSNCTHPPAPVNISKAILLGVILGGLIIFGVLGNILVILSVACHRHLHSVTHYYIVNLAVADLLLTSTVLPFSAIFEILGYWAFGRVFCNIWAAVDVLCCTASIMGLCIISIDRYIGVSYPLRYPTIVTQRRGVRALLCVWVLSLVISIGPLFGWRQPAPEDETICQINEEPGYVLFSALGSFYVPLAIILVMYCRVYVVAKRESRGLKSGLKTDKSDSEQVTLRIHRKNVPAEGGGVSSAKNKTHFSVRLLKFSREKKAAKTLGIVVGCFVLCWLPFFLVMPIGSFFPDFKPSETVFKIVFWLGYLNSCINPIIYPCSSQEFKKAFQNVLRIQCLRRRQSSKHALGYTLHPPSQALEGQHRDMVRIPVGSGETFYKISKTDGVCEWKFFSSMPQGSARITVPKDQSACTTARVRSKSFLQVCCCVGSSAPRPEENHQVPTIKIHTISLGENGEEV
Method in brief: as §1

Mus musculus [10] = assay: Blockade of apomorphine-induced climbing in mice when administered perorally; format: functional; settings: po
Method in brief: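 Male mice habituated 30 min in individual cages, then dosed orally (distilled H2O or 0.5% Methocel suspension, 10 mL/kg) or vehicle. Apomorphine 1.5 mg/kg sc given 30 min later. Climbing scored at 10, 20, 30 min post-apomorphine. At least five animals per dose, maximum 100 mg/kg.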

Rattus norvegicus [11] = assay: Conditioned avoidance response (CAR) when administered perorally; format: functional; settings: po
Rattus norvegicus [12] = assay: Reversal of trifluoperazine-induced catalepsy in rats when administered perorally; Inactive, maximum dose examined was 20 mg/Kg; format: functional, organism-based
Rattus norvegicus [13] = assay: Induction of catalepsy in rats when administered perorally; format: functional; settings: po

D(2) dopamine receptor, sequence (P61169 whole entry): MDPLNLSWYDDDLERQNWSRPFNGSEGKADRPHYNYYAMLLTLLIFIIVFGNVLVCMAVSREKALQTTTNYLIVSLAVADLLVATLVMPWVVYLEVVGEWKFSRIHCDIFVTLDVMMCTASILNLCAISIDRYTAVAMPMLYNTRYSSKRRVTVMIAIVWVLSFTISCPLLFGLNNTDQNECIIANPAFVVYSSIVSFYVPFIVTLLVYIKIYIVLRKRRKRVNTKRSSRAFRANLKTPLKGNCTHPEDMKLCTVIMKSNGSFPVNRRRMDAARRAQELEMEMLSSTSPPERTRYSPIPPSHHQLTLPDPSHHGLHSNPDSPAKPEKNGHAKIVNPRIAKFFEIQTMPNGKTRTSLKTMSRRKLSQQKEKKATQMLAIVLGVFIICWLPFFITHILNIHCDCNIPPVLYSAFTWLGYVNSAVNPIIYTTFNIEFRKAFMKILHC

CN(C)CCCN1c2ccccc2Sc2ccc(Cl)cc21 [CHLORPROMAZINE]
ED50 (Rattus norvegicus [1]): 4.1 mg/kg | ED50 (Rattus norvegicus [2]): 9.6 mg/kg | IC50 [3]: > 1000 nM | MED50 (Mus musculus [4]): 6 mg/kg | ED50 (Rattus norvegicus [5]): inactive | IC50 [6]: 372 nM | MED50 (Rattus norvegicus [7]): 25 mg/kg

OC(CCCN1CCN(c2nccc3sccc23)CC1)c1ccc(F)cc1 (centres undefined)
ED50 (Rattus norvegicus [2]): 9 mg/kg | IC50 [8]: 5.8 nM | IC50 [3]: 3.8 nM | IC50 (D(2) dopamine receptor): 71.7 nM | IC50 [9]: 22.8 nM | MED (Mus musculus [10]): 10 mg/kg | ED50 (Rattus norvegicus [11]): 9.9 mg/kg | MED (Rattus norvegicus [7]; po): 10 mg/kg

CN1CCN(C2=Nc3cc(Cl)ccc3Nc3ccccc32)CC1 [CLOZAPINE]
ED50 (Rattus norvegicus [12]): inactive | MED50 (Mus musculus [4]): 10 mg/kg | ED50 (Rattus norvegicus [13]): > 200 mg/kg | MED50 (Rattus norvegicus [7]): 50 mg/kg
